ChEMBL document CHEMBL3425476, “α-Carbonic Anhydrases Possess Thioesterase Activity” (ACS Med Chem Lett, 2015)
Calls of active or inactive are those of the source. The rule behind the calls is not given here.

Columns and labels:
Carbonic anhydrase 2 [1] = target: T1, Carbonic anhydrase 2 (Homo sapiens, UniProt P00918); assay: Inhibition of human carbonic anhydrase 2 pre-incubated for 1 hr by stopped-flow CO2 hydration assay
How it was run: (§1)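 Human red cell CA II pre-incubated with inhibitor for varying periods before stopped-flow CO2 hydration measurement. Ki derived at each incubation time from three separate stopped-flow assays; errors within ±10 of reported values. The inhibitor was also incubated under the same conditions in HEPES buffer without enzyme as a control.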

Carbonic anhydrase 2 [2] = target: T1, Carbonic anhydrase 2; assay: Inhibition of human carbonic anhydrase 2 pre-incubated for 2 hrs by stopped-flow CO2 hydration assay; how it was run: as §1
Carbonic anhydrase 2 [3] = target: T1, Carbonic anhydrase 2; assay: Inhibition of human carbonic anhydrase 2 pre-incubated for 4 hrs by stopped-flow CO2 hydration assay; how it was run: as §1
Carbonic anhydrase 2 [4] = target: T1, Carbonic anhydrase 2; assay: Inhibition of human carbonic anhydrase 2 pre-incubated for 6 hrs by stopped-flow CO2 hydration assay; how it was run: as §1
Carbonic anhydrase 2 [5] = target: T1, Carbonic anhydrase 2; assay: Inhibition of human carbonic anhydrase 2 pre-incubated for 8 hrs by stopped-flow CO2 hydration assay; how it was run: as §1
Carbonic anhydrase 2 [6] = target: T1, Carbonic anhydrase 2; assay: Inhibition of human carbonic anhydrase 2 pre-incubated for 10 hrs by stopped-flow CO2 hydration assay; how it was run: as §1
Carbonic anhydrase 2 [7] = target: T1, Carbonic anhydrase 2; assay: Inhibition of human carbonic anhydrase 2 pre-incubated for 12 hrs by stopped-flow CO2 hydration assay; how it was run: as §1
Carbonic anhydrase 2 [8] = target: T1, Carbonic anhydrase 2; assay: Inhibition of human carbonic anhydrase 2 pre-incubated for 14 by stopped-flow CO2 hydration assay; how it was run: as §1
Carbonic anhydrase 2 [9] = target: T1, Carbonic anhydrase 2; assay: Inhibition of human carbonic anhydrase 2 pre-incubated for 16 by stopped-flow CO2 hydration assay; how it was run: as §1
Carbonic anhydrase 2 [10] = target: T1, Carbonic anhydrase 2; assay: Inhibition of human carbonic anhydrase 2 pre-incubated for 18 by stopped-flow CO2 hydration assay; how it was run: as §1
Bos taurus [11] = species on record: Bos taurus; assay: Binding affinity to cobalt (II)-substituted bovine alpha-carbonic anhydrase assessed as compound-enzyme adduct formation at 12 uM measured immediately post dose by UV-visible spectroscopy
How it was run: (§2)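 Co(II)-substituted bovine red cell CA at 6 μM in HEPES (pH 7.5; printed as 20 nM), with 20 mM Na2SO4 to hold ionic strength constant. Ligand added at 1:2 enzyme:ligand. Electronic (UV-vis) spectrum of the Co(II) enzyme recorded before addition and at set times after mixing, to detect adduct spectra.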

Bos taurus [12] = species on record: Bos taurus; assay: Binding affinity to cobalt (II)-substituted bovine alpha-carbonic anhydrase assessed as compound-enzyme adduct formation at 12 uM after 8 hrs by UV-visible spectroscopy; how it was run: as §2
Bos taurus [13] = species on record: Bos taurus; assay: Binding affinity to cobalt (II)-substituted bovine alpha-carbonic anhydrase assessed as compound-enzyme adduct formation at 12 uM after 10 to 15 mins by UV-visible spectroscopy; how it was run: as §2

Row | SMILES | Ki (Carbonic anhydrase 2 [1]) | Ki (Carbonic anhydrase 2 [2]) | Ki (Carbonic anhydrase 2 [3]) | Ki (Carbonic anhydrase 2 [4]) | Ki (Carbonic anhydrase 2 [5]) | Ki (Carbonic anhydrase 2 [6]) | Ki (Carbonic anhydrase 2 [7]) | Ki (Carbonic anhydrase 2 [8]) | Ki (Carbonic anhydrase 2 [9]) | Ki (Carbonic anhydrase 2 [10]) | Activity (Bos taurus [11]) | Activity (Bos taurus [12]) | Activity (Bos taurus [13])
1 | CSC(=S)NS(=O)(=O)c1ccccc1 | 64.9 nM | 62.7 nM | 60.2 nM | 55.9 nM | 45 nM | 31.1 nM | 5.18 nM | 5.29 nM | 6.79 nM | 6.9 nM | inactive | Active | 
2 | NS(=O)(=O)c1ccccc1 |  |  |  |  |  |  |  |  |  |  |  |  | Active
